Experimental findings from ChEMBL document CHEMBL1132646, “Synthesis and evaluation of new sulfur-containing L-arginine-derived inhibitors of nitric oxide synthase” (J Med Chem, 1999) are described below.

One test deals with T1, Nitric oxide synthase 3 (Homo sapiens, UniProt P29474).
T1 sequence (P29474 whole entry): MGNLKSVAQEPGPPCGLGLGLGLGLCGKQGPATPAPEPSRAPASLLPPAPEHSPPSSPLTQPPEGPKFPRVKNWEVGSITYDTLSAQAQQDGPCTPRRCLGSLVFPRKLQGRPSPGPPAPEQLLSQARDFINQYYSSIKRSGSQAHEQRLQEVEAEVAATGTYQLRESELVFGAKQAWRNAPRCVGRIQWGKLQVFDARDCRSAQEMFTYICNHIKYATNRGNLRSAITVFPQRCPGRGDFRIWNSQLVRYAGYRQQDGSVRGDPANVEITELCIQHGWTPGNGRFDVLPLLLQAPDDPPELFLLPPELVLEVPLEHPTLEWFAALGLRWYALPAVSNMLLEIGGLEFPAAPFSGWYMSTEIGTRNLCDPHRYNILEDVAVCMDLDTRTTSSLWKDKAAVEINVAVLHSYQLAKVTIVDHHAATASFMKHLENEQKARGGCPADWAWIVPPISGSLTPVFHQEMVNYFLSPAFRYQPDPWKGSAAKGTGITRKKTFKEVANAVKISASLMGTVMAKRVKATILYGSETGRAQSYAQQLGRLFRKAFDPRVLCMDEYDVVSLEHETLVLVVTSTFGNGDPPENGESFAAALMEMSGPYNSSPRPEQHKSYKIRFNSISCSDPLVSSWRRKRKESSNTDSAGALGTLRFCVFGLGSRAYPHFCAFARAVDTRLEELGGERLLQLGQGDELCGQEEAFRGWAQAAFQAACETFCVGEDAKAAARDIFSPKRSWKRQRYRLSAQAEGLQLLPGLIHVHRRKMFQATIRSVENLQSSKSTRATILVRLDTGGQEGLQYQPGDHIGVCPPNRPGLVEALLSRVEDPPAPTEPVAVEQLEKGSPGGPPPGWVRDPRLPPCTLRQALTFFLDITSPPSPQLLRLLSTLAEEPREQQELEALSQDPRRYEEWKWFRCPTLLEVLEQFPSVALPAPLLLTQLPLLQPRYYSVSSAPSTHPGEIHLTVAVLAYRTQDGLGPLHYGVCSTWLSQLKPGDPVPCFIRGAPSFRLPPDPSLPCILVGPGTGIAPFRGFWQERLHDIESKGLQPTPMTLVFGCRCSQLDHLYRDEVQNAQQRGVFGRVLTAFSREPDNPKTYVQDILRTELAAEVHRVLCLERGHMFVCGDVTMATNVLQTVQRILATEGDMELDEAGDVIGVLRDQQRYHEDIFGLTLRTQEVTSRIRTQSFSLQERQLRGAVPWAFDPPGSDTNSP
As to the kind of experiment: Inhibitory concentration against mammalian endothelial nitric oxide synthase (eNOS). The essentials:
(§1)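 Citrulline formation: 20 mM HEPES pH 7.4, 50 μM L-arginine with 0.05 μCi [14C]-L-arginine, 4 μM FAD/FMN/H4B, 1 mM DTT, 1 mg/mL BSA, varied inhibitor; nNOS 12.5 nM, eNOS 25 nM (both plus 1 mM CaCl2, 15 μg/mL calmodulin), iNOS 2.5 nM (mouse, His6-tagged). Initiated with NADPH, 10 min room temperature, stopped pH 5.5 EDTA; [14C]-citrulline separated on Dowex cation exchange, scintillation counted; duplicate.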

In test [1] the target is T2, Nitric oxide synthase, inducible (Mus musculus, UniProt P29477).
T2 sequence (P29477 whole entry): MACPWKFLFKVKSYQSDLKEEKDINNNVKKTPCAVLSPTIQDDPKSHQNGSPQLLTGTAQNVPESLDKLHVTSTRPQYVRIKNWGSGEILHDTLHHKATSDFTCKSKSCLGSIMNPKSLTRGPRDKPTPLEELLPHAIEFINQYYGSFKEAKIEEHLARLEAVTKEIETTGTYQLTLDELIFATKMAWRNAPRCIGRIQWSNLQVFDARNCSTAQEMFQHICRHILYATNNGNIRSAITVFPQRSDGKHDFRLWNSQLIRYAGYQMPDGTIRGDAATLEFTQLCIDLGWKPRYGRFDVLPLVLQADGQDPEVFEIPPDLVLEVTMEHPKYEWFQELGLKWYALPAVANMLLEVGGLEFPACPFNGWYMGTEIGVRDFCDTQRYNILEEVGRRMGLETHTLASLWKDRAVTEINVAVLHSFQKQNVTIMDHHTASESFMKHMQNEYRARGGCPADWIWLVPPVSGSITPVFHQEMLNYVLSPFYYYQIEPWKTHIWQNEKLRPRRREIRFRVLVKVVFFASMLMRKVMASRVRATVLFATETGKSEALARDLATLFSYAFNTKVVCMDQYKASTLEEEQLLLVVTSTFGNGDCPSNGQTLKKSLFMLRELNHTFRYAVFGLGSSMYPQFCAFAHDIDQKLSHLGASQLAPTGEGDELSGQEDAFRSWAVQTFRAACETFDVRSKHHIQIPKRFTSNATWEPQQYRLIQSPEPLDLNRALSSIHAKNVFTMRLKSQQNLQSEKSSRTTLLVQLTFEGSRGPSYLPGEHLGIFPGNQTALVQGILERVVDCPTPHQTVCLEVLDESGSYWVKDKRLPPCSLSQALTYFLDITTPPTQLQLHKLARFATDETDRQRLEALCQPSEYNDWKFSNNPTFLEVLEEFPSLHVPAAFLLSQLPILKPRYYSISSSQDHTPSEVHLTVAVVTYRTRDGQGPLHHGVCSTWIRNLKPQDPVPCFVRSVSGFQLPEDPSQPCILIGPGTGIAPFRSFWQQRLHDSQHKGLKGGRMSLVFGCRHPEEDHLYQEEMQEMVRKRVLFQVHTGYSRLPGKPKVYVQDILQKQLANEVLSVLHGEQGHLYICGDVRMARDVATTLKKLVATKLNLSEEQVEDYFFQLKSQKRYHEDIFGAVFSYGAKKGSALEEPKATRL
As to the kind of experiment: Effective concentration against NADPH oxidase activity of iNOS. The essentials:
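Mouse His6-tagged iNOS (E. coli BL21-DE3 expressed, Ni-NTA purified), 0.5 μM, in 40 mM HEPES pH 7.4 with 0.3 mM DTT, 4 μM each FAD/FMN/H4B, 10 units/mL catalase and SOD, varied analogue concentrations; started with 0.1 mM NADPH. NADPH oxidation rate followed as absorbance drop at 340 nm, 37 °C, triplicate; EC50 for decreased oxidase activity.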

For test [2], the target named is T2, Nitric oxide synthase, inducible. As to the kind of experiment: Inhibitory concentration against mouse inducible nitric oxide synthase (iNOS). The gist of the method:
as §1

A further test addresses Nitric oxide synthase 1 (Homo sapiens, UniProt P29475). Nature of the test: Inhibitory concentration against mammalian Neuronal nitric oxide synthase (nNOS). The essentials: as §1

Chain of Nitric oxide synthase 1 (P29475 whole entry): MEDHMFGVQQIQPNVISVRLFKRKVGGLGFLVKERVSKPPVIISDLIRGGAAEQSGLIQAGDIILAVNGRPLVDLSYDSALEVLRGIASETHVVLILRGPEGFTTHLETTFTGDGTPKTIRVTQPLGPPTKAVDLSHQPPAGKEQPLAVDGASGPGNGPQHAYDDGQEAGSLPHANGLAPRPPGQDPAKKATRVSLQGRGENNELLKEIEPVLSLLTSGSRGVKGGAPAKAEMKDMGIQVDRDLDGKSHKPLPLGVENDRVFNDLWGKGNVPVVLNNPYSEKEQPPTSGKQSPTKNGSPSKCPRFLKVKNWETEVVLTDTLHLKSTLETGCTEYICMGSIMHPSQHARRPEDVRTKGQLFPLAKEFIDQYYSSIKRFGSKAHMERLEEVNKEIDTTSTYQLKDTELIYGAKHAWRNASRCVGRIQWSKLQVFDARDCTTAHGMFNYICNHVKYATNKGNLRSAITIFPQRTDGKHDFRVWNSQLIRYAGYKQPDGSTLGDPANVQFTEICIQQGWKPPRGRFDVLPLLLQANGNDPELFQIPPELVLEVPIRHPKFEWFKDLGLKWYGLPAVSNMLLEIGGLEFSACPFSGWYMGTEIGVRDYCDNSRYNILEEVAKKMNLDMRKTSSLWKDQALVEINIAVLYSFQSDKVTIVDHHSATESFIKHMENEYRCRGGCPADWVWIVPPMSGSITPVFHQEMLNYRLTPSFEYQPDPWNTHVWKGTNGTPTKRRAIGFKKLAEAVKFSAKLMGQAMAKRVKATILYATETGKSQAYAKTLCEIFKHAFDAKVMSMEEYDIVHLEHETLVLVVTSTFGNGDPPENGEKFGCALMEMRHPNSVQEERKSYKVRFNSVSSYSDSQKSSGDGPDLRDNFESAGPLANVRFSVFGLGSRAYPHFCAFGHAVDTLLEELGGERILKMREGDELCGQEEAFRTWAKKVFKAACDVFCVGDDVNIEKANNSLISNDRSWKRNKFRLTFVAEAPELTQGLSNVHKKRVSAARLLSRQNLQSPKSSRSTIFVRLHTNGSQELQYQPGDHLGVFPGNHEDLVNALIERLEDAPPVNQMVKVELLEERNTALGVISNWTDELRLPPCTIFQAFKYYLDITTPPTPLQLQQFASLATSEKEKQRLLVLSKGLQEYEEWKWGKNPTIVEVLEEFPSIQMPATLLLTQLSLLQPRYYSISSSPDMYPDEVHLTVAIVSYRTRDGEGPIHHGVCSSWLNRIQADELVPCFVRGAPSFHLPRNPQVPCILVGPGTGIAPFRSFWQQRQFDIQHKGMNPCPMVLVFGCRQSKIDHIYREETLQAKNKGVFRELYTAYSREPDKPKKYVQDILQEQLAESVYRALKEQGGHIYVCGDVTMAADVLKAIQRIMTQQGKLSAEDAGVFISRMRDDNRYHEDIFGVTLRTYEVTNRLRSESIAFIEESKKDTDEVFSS

What is called IC50 is the concentration at which inhibition is half-maximal. Read a high IC50 as weaker potency in that assay. For orientation: EC50 means the concentration that produces a half-maximal response. A word on the Ki: it is a dissociation constant, usually derived from enzyme kinetics or from competition with a known ligand. Read a high Ki as weaker binding. For `CS/C(=N/N)NCCC[C@H](N)C(=O)O`, the IC50 at Nitric oxide synthase 3 was determined as 752 µM; in test [2] it was 320 µM; at Nitric oxide synthase 1 it was 327 µM. Moreover, the EC50 in test [1] came out at 180 µM. In test [2], this compound gave a Ki of 58 µM.

`NNC(=S)NCCC[C@H](N)C(=O)O`: the IC50 stood at 3060 µM at Nitric oxide synthase 3, 3710 µM in test [2] and 1620 µM at Nitric oxide synthase 1. In test [1], this compound displayed an EC50 of 190 µM. Moreover, the Ki in test [2] stood at 202 µM.

Regarding `CS/C(=N/O)NCCC[C@H](N)C(=O)O`, the IC50 at Nitric oxide synthase 3 amounted to 19.7 µM; in test [2] it was 13 µM; on Nitric oxide synthase 1, 6.7 µM. In test [1], this compound returned an EC50 of 6.6 µM. The same compound displayed a Ki in test [2] of 7 µM.
